For one experiment, the system named is Escherichia coli. The experiment can be described thus: Minimum inhibitory concentration against Escherichia coli. In kind it is functional. The method, boiled down:
(§1)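 Agar dilution on defined peptide susceptibility medium with peptide in serial twofold dilutions. Strains subcultured on blood or chocolate agar. Inoculum from overnight culture in liquid peptide medium, diluted to approx 1×10^7 cfu/mL, applied by Steers replicator. Plates incubated overnight at 37 °C. MIC taken as lowest concentration permitting fewer than ten colonies at 16–18 h.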

For another experiment, the system named is Klebsiella aerogenes. The experiment can be described thus: Minimum inhibitory concentration against Enterobacter aerogenes. In kind it is functional. Put shortly: as §1
The test system of the next experiment is Enterobacter cloacae. The experiment can be described thus: Minimum inhibitory concentration against Enterobacter cloacae. The experiment is classed as functional. The method, boiled down: as §1
The next experiment relates to Haemophilus influenzae. The experiment can be described thus: Minimum inhibitory concentration against Hemophilus influenzae. In kind it is functional. Put shortly: (§2)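 Agar dilution on defined peptide susceptibility medium with hemin (25 μg/mL), NAD (25 μg/mL) and Isovitalex (1%) added, peptide in serial twofold dilutions. Colonies from overnight chocolate or blood agar resuspended in liquid peptide medium to 10⁸ cfu/mL, applied by Steers replicator. Incubation overnight at 37 °C under 7% CO₂. MIC: lowest concentration giving fewer than ten colonies at 16–18 h.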

Another experiment concerns Klebsiella pneumoniae. The experiment can be described thus: Minimum inhibitory concentration against Klebsiella pneumoniae. In kind it is functional. The method, boiled down: as §1
The subject of the next experiment is Morganella morganii. The experiment can be described thus: Minimum inhibitory concentration against Morganella morganii. In kind it is functional. The method, boiled down: as §1
The test system of a further experiment is Pseudomonas aeruginosa. The experiment can be described thus: Minimum inhibitory concentration against Pseudomonas aeruginosa. The experiment is classed as functional. The method, boiled down:
as §1

Another experiment deals with Proteus mirabilis. The experiment can be described thus: Minimum inhibitory concentration against Proteus mirabilis. The experiment is classed as functional. The method, boiled down:
as §1

The test system of experiment [1] is Salmonella typhimurium. The experiment can be described thus: Minimum inhibitory concentration against Salmonella Typhimurium. The experiment is classed as functional, Salmonella enterica subsp. enterica serovar Typhimurium. Conditions: Salmonella enterica. The method, boiled down:
as §1

The next experiment has as its system Serratia marcescens. The experiment can be described thus: Minimum inhibitory concentration against Serratia marcescens. In kind it is functional. The method, boiled down:
as §1

The subject of another experiment is Shigella flexneri. The experiment can be described thus: Minimum inhibitory concentration against Shigella flexneri. In kind it is functional. The method, boiled down:
as §1

Experiment [2] has as its system Staphylococcus epidermidis. The experiment can be described thus: Minimum inhibitory concentration against Staphylococcus epidermidis. In kind it is functional. The method, boiled down:
as §1

A further experiment concerns Streptococcus agalactiae. The experiment can be described thus: Minimum inhibitory concentration against Streptococcus agalactiae. The experiment is classed as functional. Put shortly:
as §2

The test system of the next experiment is Staphylococcus aureus. The experiment can be described thus: Minimum inhibitory concentration against Staphylococcus aureus. The experiment is classed as functional. The method, boiled down: as §1
In a further experiment the test system is Enterococcus faecalis. The experiment can be described thus: Minimum inhibitory concentration against Streptococcus faecalis. The experiment is classed as functional. Put shortly: as §1
A further experiment relates to Streptococcus pyogenes. The experiment can be described thus: Minimum inhibitory concentration against Streptococcus pyogenes. In kind it is functional. Put shortly:
as §2

In experiment [3] the test system is Salmonella typhimurium. The experiment can be described thus: Minimum inhibitory concentration against Salmonella Typhimurium.

SMILES strings stand for the structures. ≈ marks a conversion by molar mass, not a printed value. Where a SMILES comes first, the peptide text is derived from it. [ ]: non-standard residue; d: D form. Pra = C#CC[CH](N)C(=O)O

Here are results for eleven compounds from ChEMBL document CHEMBL1122413, “Chloralanyl and propargylglycyl dipeptides. Suicide substrate containing antibacterials” (1983).

`C#CC[C@H](NC(=O)[C@H](C)N)C(=O)O.O=C(O)C(F)(F)F`: the MIC with Escherichia coli, against Klebsiella aerogenes, against Enterobacter cloacae, in the experiment on Haemophilus influenzae, against Klebsiella pneumoniae and in the experiment on Morganella morganii was more than 100 µg/mL in each case. The MIC against Pseudomonas aeruginosa is more than 100 µg/mL; against Proteus mirabilis, more than 100 µg/mL; with Salmonella typhimurium [1], more than 100 µg/mL; in the experiment with Serratia marcescens it was more than 100 µg/mL; with Shigella flexneri it was more than 100 µg/mL; in [2] it was 1.56 µg/mL. The MIC with Streptococcus agalactiae is 100 µg/mL; in the experiment on Staphylococcus aureus it was more than 100 µg/mL; in the experiment on Enterococcus faecalis, 100 µg/mL; with Streptococcus pyogenes, more than 100 µg/mL.

As for `N[C@H](CCl)C(=O)O`, the MIC with Escherichia coli is 6.25 µg/mL (≈ 50.6 µM); in the experiment on Klebsiella aerogenes, 12.5 µg/mL (≈ 101 µM); with Enterobacter cloacae, 100 µg/mL (≈ 809 µM); against Haemophilus influenzae it was 6.25 µg/mL (≈ 50.6 µM); in the experiment on Klebsiella pneumoniae it was 100 µg/mL (≈ 809 µM); with Morganella morganii it was more than 100 µg/mL. The MIC in the experiment on Pseudomonas aeruginosa is more than 100 µg/mL; in the experiment with Proteus mirabilis it was more than 100 µg/mL; in the experiment on Salmonella typhimurium [1], 100 µg/mL (≈ 809 µM); in the experiment with Serratia marcescens it was 25 µg/mL (≈ 202 µM); in the experiment with Shigella flexneri, 50 µg/mL (≈ 405 µM); in experiment [2], 25 µg/mL (≈ 202 µM). Besides, the MIC is 12.5 µg/mL (≈ 101 µM) in the experiment on Streptococcus agalactiae, 12.5 µg/mL (≈ 101 µM) with Staphylococcus aureus, 50 µg/mL (≈ 405 µM) against Enterococcus faecalis and 12.5 µg/mL (≈ 101 µM) against Streptococcus pyogenes.

With `C#CC[C@@H](NC(=O)[C@H](C)N)C(=O)O.O=C(O)C(F)(F)F`, the MIC in the experiment with Escherichia coli, in the experiment with Klebsiella aerogenes, in the experiment with Enterobacter cloacae, against Haemophilus influenzae, against Klebsiella pneumoniae and in the experiment with Morganella morganii was more than 100 µg/mL in each case. Besides, the MIC (in the experiment on Pseudomonas aeruginosa; against Proteus mirabilis; against Salmonella typhimurium [1]; against Serratia marcescens; in the experiment on Shigella flexneri; in [2]) was more than 100 µg/mL in each case. In addition, the MIC against Streptococcus agalactiae, with Staphylococcus aureus, with Enterococcus faecalis and against Streptococcus pyogenes was more than 100 µg/mL in each case.

`C#CC[C@@H](N)C(=O)N[C@@H](C)C(=O)O.O=C(O)C(F)(F)F`: the MIC with Escherichia coli, in the experiment with Klebsiella aerogenes, in the experiment on Enterobacter cloacae, in the experiment with Haemophilus influenzae, with Klebsiella pneumoniae and with Morganella morganii was more than 100 µg/mL throughout. For the same compound, the MIC (against Pseudomonas aeruginosa; in the experiment on Proteus mirabilis; against Salmonella typhimurium [1]; against Serratia marcescens; against Shigella flexneri; in experiment [2]) was more than 100 µg/mL in each case. For the same compound, the MIC against Streptococcus agalactiae, against Staphylococcus aureus, in the experiment on Enterococcus faecalis and against Streptococcus pyogenes was more than 100 µg/mL throughout.

As to `C[C@H](NC(=O)[C@@H](N)CCl)C(=O)O.O=C(O)C(F)(F)F`, the MIC against Escherichia coli, against Klebsiella aerogenes, against Enterobacter cloacae, against Haemophilus influenzae, in the experiment on Klebsiella pneumoniae and against Morganella morganii was more than 100 µg/mL each time. The MIC against Pseudomonas aeruginosa was more than 100 µg/mL; against Proteus mirabilis, more than 100 µg/mL; in the experiment on Salmonella typhimurium [1], more than 100 µg/mL; with Serratia marcescens, more than 100 µg/mL; in the experiment on Shigella flexneri it was more than 100 µg/mL; in [2], 0.025 µg/mL. For the same compound, the MIC is 0.39 µg/mL with Streptococcus agalactiae, 0.05 µg/mL with Staphylococcus aureus, more than 100 µg/mL against Enterococcus faecalis and more than 100 µg/mL against Streptococcus pyogenes.

Regarding `C[C@H](N)C(=O)N[C@@H](CCl)C(=O)O.O=C(O)C(F)(F)F`, the MIC against Escherichia coli, with Klebsiella aerogenes, with Enterobacter cloacae, in the experiment with Haemophilus influenzae, in the experiment with Klebsiella pneumoniae and with Morganella morganii was more than 100 µg/mL in each case. Besides, the MIC is more than 100 µg/mL in the experiment with Pseudomonas aeruginosa; more than 100 µg/mL in the experiment with Proteus mirabilis; more than 100 µg/mL with Salmonella typhimurium [1]; more than 100 µg/mL in the experiment on Serratia marcescens; more than 100 µg/mL against Shigella flexneri; 0.0125 µg/mL in experiment [2]. For the same compound, the MIC is 0.2 µg/mL in the experiment on Streptococcus agalactiae, 0.0125 µg/mL against Staphylococcus aureus, more than 100 µg/mL with Enterococcus faecalis and more than 100 µg/mL in the experiment with Streptococcus pyogenes.

In the case of `C[C@H](N)C(=O)N[C@@H](C)C(=O)O.O=C(O)C(F)(F)F`, the MIC with Escherichia coli, against Klebsiella aerogenes, against Enterobacter cloacae, against Haemophilus influenzae, in the experiment on Klebsiella pneumoniae and in the experiment on Morganella morganii was more than 100 µg/mL throughout. Further, the MIC (against Pseudomonas aeruginosa; against Proteus mirabilis; with Serratia marcescens; in the experiment with Shigella flexneri; in experiment [2]; with Streptococcus agalactiae) was more than 100 µg/mL in each case. Also, the MIC against Staphylococcus aureus, with Enterococcus faecalis, in the experiment on Streptococcus pyogenes and in the experiment with Salmonella typhimurium [3] was more than 100 µg/mL throughout.

For the compound `C[C@@H](NC(=O)[C@H](N)CCl)C(=O)O.O=C(O)C(F)(F)F`, the MIC against Escherichia coli, in the experiment with Klebsiella aerogenes, in the experiment on Enterobacter cloacae, against Haemophilus influenzae, in the experiment with Klebsiella pneumoniae and against Morganella morganii was more than 100 µg/mL each time. The MIC (with Pseudomonas aeruginosa; in the experiment on Proteus mirabilis; with Salmonella typhimurium [1]; with Serratia marcescens; against Shigella flexneri; in experiment [2]) was more than 100 µg/mL in each case. The MIC with Streptococcus agalactiae, against Staphylococcus aureus, in the experiment on Enterococcus faecalis and against Streptococcus pyogenes was more than 100 µg/mL in each case.

On to `N[C@@H](CCl)C(=O)O`, for which the MIC in the experiment on Escherichia coli, with Klebsiella aerogenes, with Enterobacter cloacae, in the experiment with Haemophilus influenzae, in the experiment with Klebsiella pneumoniae and in the experiment with Morganella morganii was more than 100 µg/mL each time. The MIC was more than 100 µg/mL against Pseudomonas aeruginosa; more than 100 µg/mL in the experiment on Proteus mirabilis; more than 100 µg/mL against Salmonella typhimurium [1]; more than 100 µg/mL with Serratia marcescens; more than 100 µg/mL against Shigella flexneri; 25 µg/mL (≈ 202 µM) in experiment [2]. Further, the MIC with Streptococcus agalactiae is 3.12 µg/mL (≈ 25.3 µM); against Staphylococcus aureus, 3.12 µg/mL (≈ 25.3 µM); in the experiment with Enterococcus faecalis, more than 100 µg/mL; with Streptococcus pyogenes, 3.12 µg/mL (≈ 25.3 µM).

For the compound `C#CC[C@H](NC(=O)[C@@H](N)CC#C)C(=O)O.O=C(O)C(F)(F)F` (H-[Pra]-[Pra]-OH), the MIC in the experiment with Escherichia coli is 25 µg/mL; in the experiment on Klebsiella aerogenes, more than 100 µg/mL; in the experiment with Enterobacter cloacae it was 50 µg/mL; in the experiment with Haemophilus influenzae, more than 100 µg/mL; with Klebsiella pneumoniae, more than 100 µg/mL; in the experiment on Morganella morganii, more than 100 µg/mL. Besides, the MIC is more than 100 µg/mL in the experiment with Pseudomonas aeruginosa; more than 100 µg/mL in the experiment on Proteus mirabilis; more than 100 µg/mL in the experiment on Salmonella typhimurium [1]; more than 100 µg/mL in the experiment with Serratia marcescens; 12.5 µg/mL with Shigella flexneri; 0.78 µg/mL in experiment [2]. The MIC against Streptococcus agalactiae was 3.12 µg/mL; with Staphylococcus aureus it was 3.12 µg/mL; against Enterococcus faecalis it was more than 100 µg/mL; in the experiment with Streptococcus pyogenes it was more than 100 µg/mL.

`C#CCC(N)C(=O)NC(CC#C)C(=O)O.O=C(O)C(F)(F)F` (stereo unspecified) (H-[Pra]-[Pra]-OH; configuration not given here): the MIC with Escherichia coli, in the experiment with Klebsiella aerogenes, with Enterobacter cloacae, against Haemophilus influenzae, against Klebsiella pneumoniae and against Morganella morganii was more than 100 µg/mL throughout. Besides, the MIC against Pseudomonas aeruginosa was more than 100 µg/mL; against Proteus mirabilis, more than 100 µg/mL; with Salmonella typhimurium [1], more than 100 µg/mL; against Serratia marcescens, more than 100 µg/mL; against Shigella flexneri, more than 100 µg/mL; in [2], 3.12 µg/mL. Besides, the MIC in the experiment with Streptococcus agalactiae was 6.25 µg/mL; with Staphylococcus aureus, 12.5 µg/mL; in the experiment on Enterococcus faecalis it was more than 100 µg/mL; against Streptococcus pyogenes, more than 100 µg/mL.
